Test results: publication PMC3171079 (The Journal of General Physiology, 2011)
Entries after “also recorded” stand apart in the source; their conditions may differ.

Key:
Cx26CL (15N-labeled) = assay: 1H-15N HSQC NMR interaction; type: binding, rat; settings: 10 µM Cx26CL, pH 7.0, 42°C, 6% LPPG, 20 mM MES
[1] = test system: homomeric Cx26Tc hemichannels; assay: TSF liposome hemichannel activity, tag cleaved; type: biochemical, rat; settings: 10 mM taurine; tag cleaved (LVPR left); n = 5–8
How it was run: (§1)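 Tagged rat hemichannels were anti-HA immunopurified from dox-induced Tet-On HeLa, then cleaved with 2 U thrombin for 18 h at 4°C, leaving LVPR at the C-terminus. They were reconstituted by gel filtration into rhod-PE-labelled liposomes in urea buffer, then centrifuged for 3 h at 37°C through iso-osmolar urea/sucrose gradients containing aminosulfonate. Band densities were read by refractometry. Lower-band fraction was Poisson-corrected, normalized per preparation and pooled.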

[2] = test system: nontagged Cx26 hemichannels; assay: Hemichannel calcein uptake by HeLa cells; type: cell-based; settings: extracellular taurine, low [Ca2+]ex; n = 3
How it was run: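 HeLa clone stably expressing nontagged Cx26. Semi-confluent monolayers were washed, then loaded for 30 min at 37°C in low-Ca buffer (0.5 mM CaCl2, 30 mM KCl, 11 mM glucose, Tris pH 7.4) with 100 µM calcein, with or without taurine. Cells were washed in 2 mM Ca buffer and imaged. Dye-containing cells were counted, and each taurine condition was normalized to its own taurine-free control.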

[3] = test system: untagged heteromeric Cx26/Cx32 hemichannels; assay: TSF liposome hemichannel activity, untagged; type: biochemical; settings: with AS treatment
[4] = test system: heteromeric Cx26T/Cx32 hemichannels; assay: TSF liposome hemichannel activity; type: biochemical, rat
How it was run: (§2)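 Rat connexins carrying a C-terminal thrombin-site–HA(HN)6 tag were expressed in Tet-On HeLa (1 µg/ml dox, 48 h). Hemichannels were octylglucoside-solubilized, anti-HA immunopurified and reconstituted into PC/PS/rhod-PE liposomes entrapping urea buffer. Taurine was present in iso-osmolar urea/sucrose gradients (300,000 gav, 3 h, 37°C). Bands were followed by rhod-PE fluorescence, densities by refractometry at 25°C. Lower-band fraction was Poisson-corrected and normalized to the preparation maximum.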

[5] = 37°C; source not given; cited from earlier work
[6] = test system: heteromeric Cx26Tc/Cx32 hemichannels; assay: TSF liposome hemichannel activity, tag cleaved; type: biochemical, rat
How it was run: as §1

Cx26T/Cx32 hemichannels = assay: Hemichannel calcein uptake by HeLa cells; type: cell-based, rat; settings: extracellular taurine, low [Ca2+]ex; n = 3
[7] = test system: nontagged Cx26 junctional channels; assay: Parachute assay for gap junctional communication; type: cell-based; settings: n = 4–9; for Intercellular calcein transfer: extracellular taurine, normalized to control
How it was run: (§3)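 Parachute dye-coupling assay. Connexin-expressing HeLa donor cells were labelled for 30 min at 37°C with 10 µM CM-DiI plus 5 µM calcein-AM, washed in PBS/glucose, trypsinized and seeded at ~1:150 onto semi-confluent unlabelled receiver monolayers. Cells attached for 3 h at 37°C with extracellular taurine. Calcein-positive receivers per DiI-labelled donor were averaged and normalized to control cultures.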

[8] = test system: the different tagged connexin hemichannels other than Cx26/Cx32T; assay: Hemichannel calcein uptake by HeLa cells; type: cell-based, rat; settings: extracellular taurine, low [Ca2+]ex; n = 3
[9] = test system: Cx26/Cx32T junctional channels; assay: Parachute assay for gap junctional communication; type: cell-based, rat; settings: n = 4–9
How it was run: as §3

[10] = test system: heteromeric Cx26/Cx32Tc hemichannels; assay: TSF liposome hemichannel activity, tag cleaved; type: biochemical, rat
How it was run: as §1

[11] = test system: homomeric Cx32Tc hemichannels; assay: TSF liposome hemichannel activity, tag cleaved; type: biochemical, rat
How it was run: as §1

[12] = test system: hemichannels that contained connexin26 (Cx26), homomeric or with Cx32 (heteromeric); settings: cytoplasmic concentrations; ref Tao and Harris, 2004; cited from earlier work
[13] = test system: untagged homomeric Cx26 hemichannels; assay: TSF liposome hemichannel activity, untagged; type: biochemical; settings: with AS treatment
[14] = test system: Cx26T/Cx32 junctional channels; assay: Parachute assay for gap junctional communication; type: cell-based, rat; settings: extracellular taurine; normalized to control; n = 4–9
[15] = test system: homomeric Cx32T hemichannels; assay: TSF liposome hemichannel activity; type: biochemical, rat; settings: taurine-exposed liposomes
How it was run: as §2

Cx26/Cx32T hemichannels = assay: Hemichannel calcein uptake by HeLa cells; type: cell-based, rat; settings: extracellular taurine, low [Ca2+]ex; n = 3
[16] = test system: heteromeric Cx26/Cx32T hemichannels; assay: TSF liposome hemichannel activity; type: biochemical, rat; settings: taurine-exposed liposomes
How it was run: as §2

[17] = test system: homomeric Cx26T hemichannels; assay: TSF liposome hemichannel activity; type: biochemical, rat
How it was run: as §2

[18] = test system: Cx26CT–^biotCL3 interaction; assay: CT+CL peptide-binding assay; design: species or system rat
Cx26CL–Cx26CT complex = assay: 1H-15N HSQC NMR, effect of taurine on CL–CT complex; type: binding, rat; settings: pH 7.0, 42°C
[19] = test system: Cx32T junctional channels; assay: Parachute assay for gap junctional communication; type: cell-based, rat; settings: extracellular taurine; normalized to control; n = 4–9
How it was run: as §3

[20] = up to 50 mM of protonated taurine
[21] = tag cleaved (LVPR left), n = 5–8
[22] = 30 mM taurine, 4 mM Cx26CT, 10 µM Cx26CL
[23] = extracellular HEPES in presence of extracellular taurine

Q: With “Cx26CT: peptide with sequence corresponding to the Cx26CT (residues 213–226) (LFIRYCSGKSKRPV)” as the molecule, how does the “Interaction with Cx26CL by NMR (resonance peaks affected)” value (Cx26CL (15N-labeled); 4 mM Cx26CT) read?
A: more resonance peaks are affected by the Cx26CT than by taurine

Q: Which “AS effect on hemichannel activity (TSF)” value [1] does the source give for NCCS(=O)(=O)O [taurine, β-aminosulfonic acid] here?
A: remained AS insensitive

Q: What about the Calcein hemichannel uptake [2] of the same molecule?
A: markedly reduced

Q: What about the “Occlusion of hemichannels (TSF band shift from lowest to upper band)” value [3] of the same molecule?
A: full occlusion of the hemichannels

Q: And the “Pore narrowing (intermediate band in TSF)” value (from here on “Pore narrowing”) ([4]; taurine-exposed liposomes)?
A: do not form intermediate bands

Q: And the “Inhibition of hemichannels (TSF)” value [4, 20]?
A: not inhibited

Q: And the “Interaction with Cx26CL by NMR (resonance peaks affected)” value (Cx26CL (15N-labeled); 30 mM taurine)?
A: taurine interacts with the Cx26CL at some residues (peaks iii and iv)

Q: What about the pKa [5] of the same molecule?
A: 8.8

Q: And the “AS inhibition of hemichannel activity (TSF)” value ([6]; 10 mM taurine, tag cleaved (LVPR left), n = 5–8)?
A: AS inhibition was restored

Q: What about the “Pore narrowing” value ([6]; taurine-exposed liposomes) of the same molecule?
A: do not form intermediate bands

Q: And the Calcein dye uptake (Cx26T/Cx32 hemichannels)?
A: absence of effect

Q: And the Intercellular calcein transfer [7]?
A: markedly reduced

Q: What about the Intercellular calcein transfer ([7]; listed as AS) of the same molecule?
A: substantially reduced

Q: What about the Calcein dye uptake [8] of the same molecule?
A: absence of effect

Q: And the Intercellular calcein transfer ([9]; extracellular taurine, normalized to control)?
A: decreased

Q: And the “AS sensitivity of hemichannel activity (TSF)” value [10, 21]?
A: AS sensitive

Q: And the “Pore narrowing” value ([10]; taurine-exposed liposomes)?
A: do not form intermediate bands

Q: And the “AS sensitivity of hemichannel activity (TSF)” value [11, 21]?
A: AS insensitive

Q: And the “Pore narrowing” value ([11]; taurine-exposed liposomes)?
A: do not form intermediate bands

Q: And the “Inhibition of Cx26-containing hemichannels by cytoplasmic AS” value [12]?
A: inhibitory at cytoplasmic concentrations

Q: What about the “Occlusion of hemichannels (TSF band shift from lowest to upper band)” value [13] of the same molecule?
A: full occlusion of the hemichannels

Q: What about the Intercellular calcein transfer [14] of the same molecule?
A: not in the Cx26T/Cx32 cells or the Cx26T cells

Q: And the “Pore narrowing” value [15]?
A: do not form intermediate bands

Q: And the “Completeness of inhibition of dye uptake” value (Cx26/Cx32T hemichannels)?
A: not complete

Q: What about the “Pore narrowing” value [16] of the same molecule?
A: do not form intermediate bands

Q: And the “Effect on pore diameter (TSF band density)” value ([17]; 10 mM AS (taurine))?
A: no discernable effect on the pore diameter

Q: And the “Inhibition of hemichannels (TSF)” value [17, 20]?
A: not inhibited

Q: And the “Taurine concentration for complete dissociation of CL–CT peptides” value ([18]; 10 µM ^biotCL3, not fit to any standard binding isotherm)?
A: ~5 mM

Q: And the “Disruption of CL–CT peptide interaction” value ([18]; 1 mM taurine, pH 6.5, 10 µM ^biotCL3)?
A: Approximately 50%

Q: And the “Effect of taurine on Cx26CT–CL3 interaction” value ([18]; 10 mM taurine, 10 µM CL peptide)?
A: substantial but not complete dissociation; also recorded: substantially reduced

Q: What about the “Concentration dependence of disruption of CL–CT interaction” value ([18]; pH 6.5 and 7.4, 10 µM ^biotCL3) of the same molecule?
A: a linear function of the log of taurine concentration

Q: What about the “pH dependence of taurine disruption of CL–CT interaction” value ([18]; pH 6.5 versus 7.4, 10 µM ^biotCL3) of the same molecule?
A: substantially greater at the lower pH

Q: And the “Effect on Cx26CL–Cx26CT complex by NMR, Fig. 8 B peaks” value (Cx26CL–Cx26CT complex; [22])?
A: a negligible effect of taurine on the Cx26CL–Cx26CT complex

Q: And the “Effect on Cx26CL–Cx26CT complex by NMR, Fig. 8 D peaks” value (Cx26CL–Cx26CT complex; [22])?
A: move to unique positions in the presence of both taurine and the Cx26CT

Q: And the “Effect on Cx26CL–Cx26CT interaction by NMR, Fig. 8 C peaks” value (Cx26CL–Cx26CT complex; [22])?
A: taurine reverses the Cx26CL–Cx26CT interaction at this position

Q: And the “Mode of action on Cx26CT–Cx26CL interaction” value (Cx26CL–Cx26CT complex; concluded from NMR)?
A: competitive inhibitor of the interaction between Cx26CT and the Cx26CL

Q: And the Intercellular calcein transfer [19]?
A: unchanged compared with controls

Q: With O=S(=O)(O)CCN1CCN(CCO)CC1 [HEPES] as the molecule, how does the “Block of taurine effect on junctional calcein transfer” value [7, 23] read?
A: eliminated by HEPES; also recorded: restored AS insensitivity

Q: What about the “Block of taurine effect on junctional channel permeability of calcein” value [9, 23] of the same molecule?
A: effectively eliminated the taurine effect; also recorded: AS insensitive
